Source: PubChem (Broad Institute)
E-selectin induc: E-selectin induction on HUVECs | P16581 | HUVEC E-selectin immunofluorescence imaging; normalized: neutral wells 0, TNF-alpha wells 100 | activation, % at 7.58 µM | hit rate 0.37% among 260,000 | AID 686992;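 active = mean E-selectin-positive cell signal at least 10% of the positive control, reached in at least 60% of replicates, without over 20% cell loss; inconclusive = no rule given, readout overlaps actives, possibly toxicity-flagged; inactive = the rest, including those meeting only one limit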
Target sequence (P16581 whole entry, looked up): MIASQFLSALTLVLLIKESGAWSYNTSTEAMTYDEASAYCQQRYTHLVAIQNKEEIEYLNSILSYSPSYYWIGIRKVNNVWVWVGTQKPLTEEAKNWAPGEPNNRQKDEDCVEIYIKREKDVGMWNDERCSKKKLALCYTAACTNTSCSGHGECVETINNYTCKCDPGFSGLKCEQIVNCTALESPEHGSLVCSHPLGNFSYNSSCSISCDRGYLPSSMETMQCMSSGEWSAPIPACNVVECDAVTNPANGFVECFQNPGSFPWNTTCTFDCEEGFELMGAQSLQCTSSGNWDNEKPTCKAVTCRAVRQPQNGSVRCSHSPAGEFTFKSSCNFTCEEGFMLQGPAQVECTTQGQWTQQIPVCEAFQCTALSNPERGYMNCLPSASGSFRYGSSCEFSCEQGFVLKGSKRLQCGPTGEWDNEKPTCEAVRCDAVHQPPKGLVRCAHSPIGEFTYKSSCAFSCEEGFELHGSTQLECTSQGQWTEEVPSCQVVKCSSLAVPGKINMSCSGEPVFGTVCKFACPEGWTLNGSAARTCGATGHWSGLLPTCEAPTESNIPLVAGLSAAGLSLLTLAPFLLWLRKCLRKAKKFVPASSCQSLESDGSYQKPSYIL
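Test system – human umbilical vein endothelial cells (HUVEC), E-selectin induction · Input – 3,000 HUVEC seeded per well · Buffer or medium – EGM-2, gelatin · Compound dosing – single-point compound dose · Detection – immunofluorescence imaging · Measure – percent E-selectin-positive cells · Controls – TNF-alpha high, DMSO low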
rRNA inh HTS: selective bacterial rRNA inhibition in E. coli | E. coli WT GFP vs humanized-ribosome RFP mutants, fluorescence, 24 h; hits give low values; DMSO median 0, no signal -100 | GFP signal change (wild-type ribosome), % (concentration not given with the values) | hit rate 1.6% among 350,000;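 active = significant combined selectivity score with lowered wild-type GFP, culture density cut under 30%, mutant RFP and density less affected; inactive = any of these conditions unmet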
EWS-Fli inh: inhibitors of EWS/Fli oncoprotein transcriptional activity; A673 NR0B1-luciferase reporter, viability-normalised; inhibition, % at 12.6 µM; hit rate 0.67% among 350,000; AID 651661;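 active = mean inhibition of at least 50% after viability correction, with every replicate also passing that limit; inconclusive = mean reaches 50% but only one of two replicates passes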;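 also: firefly luciferase signal divided by Alamar Blue viability fluorescence both relative to DMSO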
LGR2 antag: blocks bursicon-induced cAMP signaling via Drosophila LGR2 | HEK293 LGR2, CRE-luciferase, bursicon-stimulated, 4 h | AID 720647 | inhibition, % at 9.99 µM | hit rate 0.35% among 380,000;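 active = drop in luminescence signal, shown as inhibition above about 50% in the replicate tests, limit read from the data, passing the limit was not always enough; inconclusive = probably only some replicates passing the limit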;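 also: agonist challenge used bursicon conditioned medium at about half maximal strength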
Numbers without * were called inactive; ? = inconclusive; . = no result given. Only some compounds are listed: those with a hit (about 2.4% of all), similar ones and a draw of the others.

SMILES	E-selectin induc	rRNA inh HTS	EWS-Fli inh	LGR2 antag
CC1(C)c2ccccc2C(=O)c2ccccc21	0	-22*	-17	-8
N#C/C(=C\c1ccc([N+](=O)[O-])o1)c1nc2ccccc2[nH]1	.	-11	59*	12
Oc1ccccc1N=Nc1ccccc1O	0	-9	-10	-53
Cc1noc(C)c1NC(=O)Nc1ccc2c(c1)CC(=O)N([C@@H](C)CO)C[C@H](C)[C@@H](CN(C)S(=O)(=O)c1ccccc1)O2	49*	2	-4	-13
COCCN1C=C(C(=O)OC)C(c2ccc(OC)c(OC)c2)C(C(=O)OC)=C1	.	7	.	0
CCOC(=O)c1c(CSC(=N)N)n(-c2ccccc2)c2cc(Br)c(OC(C)=O)cc12	1	-43*	25	63*
Cc1ccc(S(=O)(=O)NC(=O)C2(C)CCN2C(=O)Cc2ccc(-c3ccccc3)cc2)cc1 (stereo not given)	0	-34*	-1	16
COCCCN=C1NN=C(c2cc(C)n(-c3ccccc3)c2C)CS1	.	8	-58	.
Cc1ccc2oc(=O)n(CCOc3ccccc3C)c2c1	1	12	-9	-7
Cn1nnnc1Sc1ncnc2scc(-c3ccsc3)c12	1	-19	22	74*
CC(C)N=C(NS(=O)(=O)c1ccccc1)C(Cl)(Cl)Cl	.	-5	48	62*
COc1ccc2c3c(n(C)c2c1)[C@@H](CO)NCC31CCN(S(=O)(=O)c2ccccc2)CC1	.	-5	.	.
CC(c1nc2ccccc2[nH]1)n1c(-c2ccncc2)nc2ccccc21 (stereo not given)	0	-1	0	18
COc1cccc(CN2CCC3(CC2)CN(C(=O)C2CC2)[C@H](CO)c2c3c3ccc(OC)cc3n2C)c1	2	0	33	-14
C[C@@H]1CN([C@H](C)CO)C(=O)c2cccc(NC(=O)c3ccncc3)c2O[C@H]1CN(C)S(=O)(=O)c1ccccc1	32*	5	-7	13
CCOC(=O)N1CCN(S(=O)(=O)c2ccc3c(c2)CC(C)N3C(C)=O)CC1 (stereo not given)	.	-46*	.	4
O=C(CCCSc1nc2ccccc2s1)NCc1ccc2c(c1)OCO2	0	-28*	9	-15
COc1ccc2cc3[n+](cc2c1O)CCc1cc2c(cc1-3)OCO2	0	6	-18	13
C[C@H]1CCCCO[C@@H](CN(C)S(=O)(=O)c2ccccc2)[C@@H](C)CN([C@@H](C)CO)C(=O)c2cc(NC(=O)C3CCCCC3)ccc2O1	0	0	5	-1
COc1ccc(S(=O)(=O)N2CCOCC2)cc1NC(=O)COC(=O)C1COc2ccccc2O1 (stereo not given)	118*	7	5	8
Cc1ccc(-c2ccc3c(c2)O[C@@H](CN(C)Cc2ccccn2)[C@@H](C)CN([C@@H](C)CO)S3(=O)=O)cc1	0	-45	11	11
C#CCN(C[C@@H]1[C@@H](OC(=O)NCC2CCCCC2)[C@@H](OC(=O)NCC2CCCCC2)Cn2c(=O)ccc(=O)n21)S(=O)(=O)c1ccc(C)cc1	0	3	38	72*
COc1cccc(NC(=O)N2CCN(c3nc(-c4cccc(OC)c4)cs3)CC2)c1	-1	-30*	-5	-5
CCOC(=O)Cc1csc(SCC(=O)Nc2cc(Cl)ccc2Oc2ccccc2)n1	.	.	.	-2
O=C(c1ccccc1)N1CCSc2sccc2C1=O	.	1	67*	98*
SMILES	E-selectin induc	rRNA inh HTS	EWS-Fli inh	LGR2 antag
Nc1ccccc1N1C(=O)c2cccc3cccc(c23)C1=O	.	-1	-43	0
C[C@H](CO)N1C[C@H](C)[C@H](CN(C)Cc2ccccc2)Oc2ccc(NC(=O)CCN3CCOCC3)cc2C1=O	0	5	-8	8
O=C(c1ccccn1)N1C[C@H]2[C@@H](c3ccccc31)[C@@H](CO)N2CC1CCCC1	.	3	.	.
CCS(=O)(=O)Nc1ccc2c(c1)C(=O)N(C)C[C@@H](OC)[C@@H](C)CN(CCC(F)(F)F)[C@H](C)CO2	0	0	4	10
Cc1ccccc1CC1(CO)CCCN(Cc2nc(-c3cccs3)oc2C)C1 (stereo not given)	1	-25*	-21	2
CCCc1cn(CC[C@@H]2CC[C@@H](NC(=O)Nc3ccccc3F)[C@H](CO)O2)nn1	0	-4	4	0
CCC(=O)N1CCC2(CC1)CN(C(=O)CN1CCOCC1)[C@H](CO)c1[nH]c3cc(OC)ccc3c12	0	4	-7	2
O=C1/C(=C/c2ccccc2[N+](=O)[O-])COc2ccccc21	9	-6	28	91*
COC(=O)C[C@H]1CC[C@@H]2[C@@H](COc3ccc(NC(=O)c4ccccc4F)cc3C(=O)N2C)O1	0	-4	-5	-11
CCc1ccc(/C=C2/SC(N3CCOCC3)=NC2=O)cc1	0	-19*	-33	-12
CC(C)(CNS(C)(=O)=O)SCc1ccc(Cl)cc1	2	-32*	4	21
Cc1[nH]c2ccccc2c(=O)c1C(=O)/C=C/c1ccccc1	.	7	49	74*
Cc1ccc(C)c(CN2CCC(n3nccc3NC(=O)CCCc3ccccc3)CC2)c1	.	-27*	.	4
O=C(c1ccccc1)c1ccc(OCCCN2CCCC2)cc1	.	0	11	-19
CCC(CO)Oc1cc(NC(=O)c2ccc(N)cc2)c2ncn(C(C)C)c2c1 (stereo not given)	0	-20*	-42	-3
O=C(Nc1cc(F)ccc1F)N[C@H]1CC[C@@H](CCNC(=O)c2cnccn2)O[C@H]1CO	0	0	-1	-2
CCCCCCN(C(=O)CCCCCN1C(=O)NC(c2ccc([N+](=O)[O-])cc2)C(C(=O)OCc2ccccc2)=C1C)C(C(=O)NCCCC)c1ccc(OCC(=O)OC)c(C(=O)OC)c1 (stereo not given)	0	8	?	4
NC(=O)c1ccc(NC(=O)COC(=O)C2CC3C=CC2C3)cc1 (stereo not given)	0	2	1	2
CSc1ccc(C2NN=C(c3ccccc3)S2)cc1 (stereo not given)	1	20	44	84*
O=C(CC(O)(c1ccccc1)C(F)(F)C(F)F)c1cccs1 (stereo not given)	.	-31	.	9
CCOC(=O)c1c(-c2ccc(OC)cc2)csc1/N=C/N(C)C	0	-19	-33	5
CCOC(=O)c1ccc(N=c2sc(C(=O)OC)cc(=O)n2-c2ccc(C(=O)OCC)cc2)cc1	.	2	13	58*
CC(C)C#Cc1ccc2c(c1)O[C@H](CN(C)Cc1cncnc1)[C@H](C)CN([C@@H](C)CO)S2(=O)=O	0	-6	-1	12
Cc1ccccc1Nc1nc(N)nc(-c2oc3ccccc3c2C)n1	.	-36*	-106	-120
